{"data": "Measured values from different studies", "target": "MAP kinase-activated protein kinase 3 (MAPKAPK3, Homo sapiens, UniProt Q16644)", "note": "Each line is one published result; the experiments were not run side by side."}
{"Compound": "O=C(Nc1cnn(-c2csc(C(=O)NC3COC3)c2)c1)Nc1c(F)cccc1Cl", "assay": "enzyme activity, inhibitor", "setting": "5 µM", "measurement": "remaining activity", "value": "95.6%"}
{"Compound": "c1ccc(CNc2nc(N3CCOc4ccccc43)nc3c2CCCC3)cc1", "assay": "target engagement in cells, inhibitor, chemoproteomics", "setting": "20 mM", "measurement": "inhibition", "value": "-11.1%"}
{"Compound": "Oc1cccc(-c2nc(N3CCOCC3)c3oc4ncccc4c3n2)c1", "assay": "enzyme activity, inhibitor", "setting": "10 µM", "measurement": "remaining activity", "value": "100%"}
{"Compound": "CCCOc1ccc(OC)c(F)c1C(=O)c1ccc(C(=O)N[C@@H]2CNC[C@H]2NC(=O)c2ccc3[nH]ncc3c2)cc1", "assay": "enzyme activity, inhibitor", "setting": "10 µM", "measurement": "remaining activity", "value": "68%"}
{"Compound": "CCCS(=O)(=O)Nc1ccc(F)c(C(=O)c2c[nH]c3ncc(-c4ccc(Cl)cc4)cc23)c1F", "assay": "enzyme activity, inhibitor", "setting": "1 µM", "measurement": "inhibition", "value": "< 10%"}
{"Compound": "FC(F)(F)Oc1cccc(-c2cnc3ccc(-c4ccncc4)nn23)c1", "assay": "enzyme activity, inhibitor, radiometric", "setting": "1 µM", "measurement": "activity vs control", "value": "107%"}
{"Compound": "Cc1ccc(NC(=O)c2ccc(C)c(C(F)(F)F)c2)cc1C#Cc1nn(C2CCC(O)CC2)c2ncnc(N)c12 (stereo not shown)", "assay": "cell-free assay", "setting": "10 µM", "measurement": "remaining signal", "value": "96%"}
{"Compound": "CNc1cccc2cc(C(=O)Nc3ccc(C(=O)O)cc3)c(=O)[nH]c12", "assay": "enzyme activity, inhibitor", "setting": "10 µM", "measurement": "inhibition", "value": "-3.2%"}
{"Compound": "CCN(CC)CCNC(=O)c1c(C)[nH]c(/C=C2\\C(=O)Nc3ccc(F)cc32)c1C", "assay": "enzyme activity, inhibitor", "setting": "0.3 µM", "measurement": "inhibition", "value": "-10%"}
{"Compound": "CC/C(=N\\NC(=O)NCc1cccc(O)c1)c1ccc(O)c(C)c1O", "assay": "enzyme activity, inhibitor", "setting": "0.1 µM", "measurement": "inhibition", "value": "-6%"}
{"Compound": "CC(C)(C)c1nc2c(s1)c1nc(N)ncc1c1ccc(NS(=O)(=O)c3c(F)cccc3F)c(F)c12", "assay": "enzyme activity, inhibitor, radiometric", "setting": "1 µM", "measurement": "remaining activity", "value": "93%"}
{"Compound": "CNC(=O)c1cc(Oc2ccc(NC(=O)Nc3ccc(Cl)c(C(F)(F)F)c3)cc2)ccn1", "assay": "enzyme activity, inhibitor", "setting": "10 µM", "measurement": "inhibition", "value": "-5%"}
{"Compound": "COc1cc(/C=C/C(=O)CC(=O)/C=C/c2ccc(O)c(OC)c2)ccc1O", "assay": "enzyme activity, inhibitor", "setting": "1 µM", "measurement": "activity vs control", "value": "76%"}
{"Compound": "Cc1ccc(Nc2nccc(N(C)c3ccc4c(C)n(C)nc4c3)n2)cc1S(N)(=O)=O", "assay": "enzyme activity, inhibitor", "setting": "10 µM", "measurement": "inhibition", "value": "-3%"}
{"Compound": "COc1cc2ncnc(Nc3ccc(Oc4ccccc4)c(C)c3C)c2cc1OC", "assay": "enzyme activity, inhibitor", "setting": "1 µM", "measurement": "inhibition", "value": "-14%"}
{"Compound": "FC(F)c1nc2ccccc2n1-c1nc(N2CCOCC2)nc(N2CCOCC2)n1", "assay": "enzyme activity, inhibitor", "setting": "10 µM", "measurement": "remaining activity", "value": "97%"}
{"Compound": "COc1cc(Nc2cnc(C#N)c(O[C@H](C)CN(C)C)n2)ncc1-c1cnn(C)c1", "assay": "enzyme activity, inhibitor, radiometric", "setting": "10 µM", "measurement": "remaining activity", "value": "80%"}
{"Compound": "CCOc1cc(-c2nncn2C)ccc1Nc1ncc2cc(C)nc(NCC(C)(C)C)c2n1", "assay": "enzyme activity, inhibitor, FRET", "setting": "1 µM", "measurement": "inhibition", "value": "< 15%"}
{"Compound": "O=C1NC(=O)c2cc(Nc3ccc(F)cc3)c(Nc3ccc(F)cc3)cc21", "assay": "cell-free assay", "setting": "0.5 µM", "measurement": "remaining signal", "value": "95.9%"}
